Results on two compounds are retold here after ChEMBL document CHEMBL5096174, “The Natural Alkaloid Berberine Can Reduce the Number of Pseudomonas aeruginosa Tolerant Cells” (2021).

A word on the MIC: it is the smallest concentration in the dilution series that meets the test's criterion for growth inhibition.

Values after ≈ are worked out from the molar mass of the structure shown. Active and inactive are the calls of the source. Where only a bound is given, the exact number is not on record here.

Test [1] can be described thus: Inhibition of efflux pump in wild type Pseudomonas aeruginosa K767 assessed as fold reduction in CFU count in presence of tobramycin incubated for 24 hrs by ethidium bromide efflux assay relative to tobramycin alone. Particulars: in the assay text read “by planktonic persistence assay” for “by ethidium bromide efflux assay”. The procedure, abridged:
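Stationary-phase overnight LB cultures (37 °C) exposed to tobramycin 20xMIC alone or with berberine 80 µg/mL for 24 h at 37 °C. At 0, 7 and 24 h, aliquots PBS-washed, 10-fold serially diluted, plated on antibiotic-free CLED agar. CFU counted after 24 h at 37 °C. Biological duplicate.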

Test [2] relates to Pseudomonas aeruginosa. Briefly: Bactericidal activity against wild type Pseudomonas aeruginosa K767 assessed as increase in biofilm production at 80 ug/ml incubated overnight by crystal voilet staining based analysis relative to control. The test is classed as functional. Particulars: dose 80 µg/ml. The method in brief: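 Biofilms grown overnight at 37 °C in flat-bottom microtiter plates in LB with or without berberine 80 µg/mL. Planktonic OD600 recorded; washed sessile phase stained 15 min with 1% crystal violet, dye taken up in 96% ethanol, OD570 read. Output is OD570/OD600. Run in triplicate.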

Test [3] has as its system Pseudomonas aeruginosa. Briefly: Bactericidal activity against Pseudomonas aeruginosa K1525 mexY mutant assessed as increase in biofilm production at 80 ug/ml incubated overnight by crystal voilet staining based analysis relative to control. Particulars: dose 80 µg/ml. The test is classed as functional. The procedure, abridged:
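Biofilms grown overnight at 37 °C in LB with or without berberine 80 µg/mL in flat-bottom microtiter wells. Planktonic phase removed and its OD600 read. Sessile phase washed with water, stained with 1% crystal violet for 15 min, washed, solubilised in 96% ethanol and read at OD570. Values normalised as OD570/OD600. Triplicate.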

Test [4] relates to Pseudomonas aeruginosa. Put plainly: Bactericidal activity against wild type Pseudomonas aeruginosa K767 persisters assessed as reduction in CFU at 20 times MIC incubated for 24 hrs by planktonic persistance assay. The test is classed as functional. The procedure, abridged: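 Stationary-phase overnight LB cultures at 37 °C were exposed to tobramycin 20xMIC, alone or with berberine 80 µg/mL, for 24 h at 37 °C. At 0, 7 and 24 h, aliquots were PBS-washed, 10-fold diluted and plated on antibiotic-free CLED agar, and survivor CFUs were counted after 24 h at 37 °C. Mean of two biological replicates ± SD.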

Test [5] concerns Pseudomonas aeruginosa. Briefly: Bactericidal activity against Pseudomonas aeruginosa K1525 mexY mutant persisters assessed as reduction in CFU at 20 times MIC incubated for 24 hrs by planktonic persistance assay. The test is classed as functional. The method in brief:
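Stationary-phase (overnight, LB, 37 °C) cultures exposed to tobramycin 20xMIC with or without berberine 80 µg/mL for 24 h at 37 °C. Aliquots taken before exposure and at 24 h, PBS-washed, serially 10-fold diluted and plated on antibiotic-free CLED agar. Surviving CFU counted after 24 h at 37 °C. Biological duplicate.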

Test [6] concerns Pseudomonas aeruginosa. Briefly: Bactericidal activity against Pseudomonas aeruginosa K1525 mexY mutant assessed as reduction in log increase in tolerant cells at 1000 times MIC measured after 24 hrs. The test is classed as functional. The procedure, abridged: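 Biofilms were grown overnight in LB in 35 mm dishes at 37 °C, then held 24 h at 37 °C in LB with tobramycin 1000xMIC, alone or with berberine 80 or 320 µg/mL. Biofilms were detached mechanically at T0 and T24, resuspended in PBS, 10-fold diluted and plated on CLED agar, and CFUs were counted after 24 h at 37 °C. Biological triplicates.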

For test [7], the system named is Pseudomonas aeruginosa. Put plainly: Antibacterial activity against Pseudomonas aeruginosa C61 assessed as log reduction of bacterial population measured after 24 hrs. The test is classed as functional. The method in brief:
(§1)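 Overnight LB cultures at 37 °C were exposed to tobramycin 20xMIC, alone or with berberine 80 µg/mL, for 24 h at 37 °C. Aliquots were PBS-washed, serially 10-fold diluted and plated on antibiotic-free CLED agar. CFUs were counted after 24 h at 37 °C, before exposure (T0) and at T24. Biological duplicates.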

For test [8], the system named is Pseudomonas aeruginosa. Briefly: Antibacterial activity against wild type Pseudomonas aeruginosa K767 assessed as reduction in bacterial growth rate in presence of berberine. The test is classed as functional, organism-based. The method in brief: (§2)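 Overnight LB cultures diluted to OD600 0.1 and shaken at 140 rpm, 37 °C, for 24 h with or without berberine 80 µg/mL. OD600 read at 2, 4, 6, 8 and 24 h. Biological triplicates.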

The subject of test [9] is Pseudomonas aeruginosa. Put plainly: Antibacterial activity against Pseudomonas aeruginosa K1525 mexY mutant assessed as reduction in bacterial growth rate in presence of berberine. The test is classed as functional, organism-based. The method in brief:
as §2

For test [10], the system named is Pseudomonas aeruginosa. Put plainly: Antibacterial activity against Pseudomonas aeruginosa NC01 cystic fibrosis assessed as reduction in bacterial growth. The test is classed as functional.
The test system of test [11] is Pseudomonas aeruginosa. Put plainly: Antibacterial activity against Pseudomonas aeruginosa NC01 cystic fibrosis assessed as tobramycin MIC in presence of berberine. The test is classed as functional. The method in brief: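 Broth microdilution per CLSI guidelines, tobramycin MIC determined in presence of berberine 80 μg/mL; strains grown in LB. Combination considered synergistic when MIC with berberine was ≥4 times lower than tobramycin alone.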

Test [12] deals with Pseudomonas aeruginosa. Put plainly: Antibacterial activity against Pseudomonas aeruginosa NC02 cystic fibrosis assessed as reduction in bacterial growth. The test is classed as functional.
Test [13] relates to Pseudomonas aeruginosa. Put plainly: Antibacterial activity against Pseudomonas aeruginosa NC02 cystic fibrosis assessed as tobramycin MIC in presence of berberine. The test is classed as functional. The procedure, abridged: (§3)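 Tobramycin MIC by CLSI broth microdilution in the presence of berberine 80 µg/mL.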
Test [14] deals with Pseudomonas aeruginosa. Briefly: Antibacterial activity against Pseudomonas aeruginosa NC04 cystic fibrosis assessed as reduction in bacterial growth. The test is classed as functional.
The subject of test [15] is Pseudomonas aeruginosa. Put plainly: Antibacterial activity against Pseudomonas aeruginosa NC04 cystic fibrosis assessed as tobramycin MIC in presence of berberine. The test is classed as functional. The procedure, abridged:
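Broth microdilution per CLSI; tobramycin MIC determined with berberine present at 80 µg/mL. Synergy defined as MIC in presence of berberine ≥4 times lower than tobramycin alone.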

In test [16] the test system is Pseudomonas aeruginosa. Put plainly: Antibacterial activity against Pseudomonas aeruginosa NC06 cystic fibrosis assessed as reduction in bacterial growth. The test is classed as functional.
In test [17] the test system is Pseudomonas aeruginosa. Briefly: Antibacterial activity against Pseudomonas aeruginosa NC06 cystic fibrosis assessed as tobramycin MIC in presence of berberine. The test is classed as functional. The procedure, abridged: as §3
The test system of test [18] is Pseudomonas aeruginosa. Briefly: Antibacterial activity against Pseudomonas aeruginosa NC10 cystic fibrosis assessed as reduction in bacterial growth. The test is classed as functional.
For test [19], the system named is Pseudomonas aeruginosa. Briefly: Antibacterial activity against Pseudomonas aeruginosa NC10 cystic fibrosis assessed as tobramycin MIC in presence of berberine. The test is classed as functional. The method in brief:
as §3

Test [20] concerns Pseudomonas aeruginosa. Put plainly: Antibacterial activity against cystic fibrosis isolate Pseudomonas aeruginosa C25 assessed as fold reduction in MIC in presence of berberine by broth microdilution method. The test is classed as functional. The procedure, abridged: (§4)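 Tobramycin MIC was determined without and with berberine 80 µg/mL by CLSI broth microdilution. The combination was called synergistic when the MIC with berberine was ≥4 times lower than with tobramycin alone.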
Background: Dilution methods test growth across graded concentrations, often in twofold steps.

Test [21] deals with Pseudomonas aeruginosa. Put plainly: Antibacterial activity against clinical isolate Pseudomonas aeruginosa C54 assessed as fold reduction in MIC in presence of berberine by broth microdilution method. The test is classed as functional. The method in brief: as §4
Test [22] relates to Pseudomonas aeruginosa. Briefly: Antibacterial activity against clinical isolate Pseudomonas aeruginosa C59 assessed as fold reduction in MIC in presence of berberine by broth microdilution method. The test is classed as functional. The method in brief:
as §4

Test [23] has as its system Pseudomonas aeruginosa. Put plainly: Antibacterial activity against clinical isolate Pseudomonas aeruginosa C84 assessed as fold reduction in MIC in presence of berberine by broth microdilution method. The test is classed as functional. The procedure, abridged: as §4
For test [24], the system named is Pseudomonas aeruginosa. Briefly: Antibacterial activity against cystic fibrosis isolate Pseudomonas aeruginosa AR48 assessed as fold reduction in MIC in presence of berberine by broth microdilution method. The test is classed as functional. The procedure, abridged: as §4
The test system of test [25] is Pseudomonas aeruginosa. Briefly: Antibacterial activity against cystic fibrosis isolate Pseudomonas aeruginosa NC06 assessed as fold reduction in MIC in presence of berberine by broth microdilution method. The test is classed as functional. The procedure, abridged:
as §4

The subject of test [26] is Pseudomonas aeruginosa. Briefly: Antibacterial activity against cystic fibrosis isolate Pseudomonas aeruginosa C25 assessed as log reduction in tolerant cell in presence of berberine by broth microdilution method. The test is classed as functional. The procedure, abridged:
as §1

Test [27] has as its system Pseudomonas aeruginosa. Put plainly: Antibacterial activity against cystic fibrosis isolate Pseudomonas aeruginosa C30 assessed as log reduction in tolerant cell in presence of berberine by broth microdilution method. The test is classed as functional. The procedure, abridged: as §1
Test [28] concerns Pseudomonas aeruginosa. Briefly: Antibacterial activity against clinical isolate Pseudomonas aeruginosa C54 assessed as log reduction in tolerant cell in presence of berberine by broth microdilution method. The test is classed as functional. The procedure, abridged:
as §1

For test [29], the system named is Pseudomonas aeruginosa. Briefly: Antibacterial activity against clinical isolate Pseudomonas aeruginosa C84 assessed as log reduction in tolerant cell in presence of berberine by broth microdilution method. The test is classed as functional. The method in brief:
as §1

Test [30] relates to Pseudomonas aeruginosa. Put plainly: Antibacterial activity against cystic fibrosis isolate Pseudomonas aeruginosa NC06 assessed as reduction in tolerant cell in presence of berberine by broth microdilution method. The test is classed as functional. The procedure, abridged:
as §1

In the case of `COc1ccc2cc3[n+](cc2c1OC)CCc1cc2c(cc1-3)OCO2` [BERBERINE], the fold change (FC) in test [1] stood at 10. Besides, the Activity in [2] came out at 100%; in [3], 50%.
Take `NC[C@H]1O[C@H](O[C@H]2[C@H](O)[C@@H](O[C@H]3O[C@H](CO)[C@@H](O)[C@H](N)[C@H]3O)[C@H](N)C[C@@H]2N)[C@H](N)C[C@@H]1O` [TOBRAMYCIN]: the log(activity) in test [4] was 4.11e+07; in test [6], 3; in test [7], 1; in [26], 2.5; in test [27], 3; in test [28], 1.5. The “log(activity)” value in test [29] is on record as 0.5; in [30], 2. Moreover, the Activity in test [5] was 250000 CFU/ml. In addition, the outcome in test [8] and in [9] was Active. Further, the MIC in test [10] was 16 µg/mL (≈ 34.2 µM); in test [11] it was 8 µg/mL; in [12], 32 µg/mL (≈ 68.4 µM); in test [13] it was 16 µg/mL; in test [14], 0.5 µg/mL (≈ 1.07 µM); in test [15] it was below 0.125 µg/mL. The MIC in test [16] stood at 2 µg/mL (≈ 4.28 µM); in test [17] it was 0.5 µg/mL; in test [18], 1 µg/mL (≈ 2.14 µM); in test [19] it was 0.25 µg/mL. For the same compound, the “fold change (FC)” value is listed as 16 in [20]; 2 in test [21]; 2 in test [22]; 4 in test [23]; 4 in [24]; 4 in [25].
